# Rtt109 HAT inh = inhibitors of C. albicans Rtt109/Vps75 HAT, primary screen, biochemical, ThioGlo CoA-SH fluorescence, plate reader. purified Rtt109/Vps75, 4 h. inhibition, % at 34.9 µM. hit rate 0.16% among 330,000;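 active = inhibition of at least 50% in every replicate; inconclusive = best replicate reaches 50% inhibition but some replicates fall short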
# CAL PDZ FP-1 = untagged CAL PDZ binding inhibitors, primary screen, biochemical, fluorescence polarization, HTS; hit rate 0.92% among 300,000; Golgi-associated PDZ and coiled-coil motif-containing protein (Homo sapiens), Q9HD26; purified CAL PDZ, TMR-peptide fluorescence polarization, 1 h; inhibition, % at 24.9 µM; AID 602252, 2012;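 active = mean inhibition of at least 30% with at least half of replicates also reaching 30%; inconclusive = no clear call, values can overlap the other calls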;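 note: 0% = DMSO neutral control and 100% = excess unlabeled competitor peptide PRC23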
# ALR H2O2 inh = inhibitors of human ALR sulfhydryl oxidase, primary screen, biochemical, H2O2 detection, HRP-luminol luminescence, single point. FAD-linked sulfhydryl oxidase ALR (Homo sapiens), P55789. purified ALR, DTT oxidation. inhibition, % (no concentration beside the values). hit rate 3.8% among 290,000;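 active = mean replicate inhibition above about 79%, with every replicate also reaching it, limit read from the data; inconclusive = only one of the two criteria met; inactive = mean below limit and not every replicate reaching it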
# Target sequence (P55789 whole entry, looked up): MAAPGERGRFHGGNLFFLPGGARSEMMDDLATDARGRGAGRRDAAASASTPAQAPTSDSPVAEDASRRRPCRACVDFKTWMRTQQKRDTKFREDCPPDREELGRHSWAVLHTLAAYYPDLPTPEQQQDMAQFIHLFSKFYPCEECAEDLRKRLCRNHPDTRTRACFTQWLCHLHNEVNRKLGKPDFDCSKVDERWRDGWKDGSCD
# CAL PDZ FP-2 = CAL PDZ peptide-binding inhibitors, primary screen, biochemical, fluorescence polarization, Cer-tagged CAL PDZ, HTS; Golgi-associated PDZ and coiled-coil motif-containing protein (Homo sapiens), Q9HD26; purified CAL PDZ, TMR-peptide fluorescence polarization, 1 h; inhibition, % at 20 µM; hit rate 0.02% among 330,000;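 active = highest replicate inhibition of at least 40%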;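 note: plate controls were DMSO neutral control wells for no effect and unlabeled competitor peptide control wells for full effect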
#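 Material – purified CerCALP PDZ construct · Detection – FP readout, S and P plane fluorescence · Measure – percent inhibition from loss of millipolarization · Controls – unlabelled peptide for full inhibition, DMSO wells as neutral · Probe or stimulus – TMR-labelled reporter peptide T*-PRC34 bound in PDZ groove · Times – 1 h at RT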
# Dyrk1A ADPGlo = rat Dyrk1A kinase inhibitors, primary screen, biochemical, single point, plate reader | AID 504441, 2011 | inhibition, % at 12.5 µM | ADP-Glo luminescence, NFATc1 peptide | hit rate 0.43% among 310,000; in the data active = inhibition above about 50%;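 note: plate controls were vehicle with enzyme for no effect and no enzyme for full effect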
# An asterisk follows results filed as active; ? = inconclusive; . = not tested or not shown. Sampled rows, rich in hits. Any-hit rate of the full collection: about 4.3%.
SMILES,Rtt109 HAT inh,CAL PDZ FP-1,ALR H2O2 inh,CAL PDZ FP-2,Dyrk1A ADPGlo
COc1ccc(-c2cc(CNS(=O)(=O)c3ccc(F)cc3)on2)cc1,0,-1,-8,0,12
CSc1ncccc1C(=O)OCC(=O)Nc1ccc2c(c1)CCC2,13,4,-5,0,.
CCCCCN1CSC(=S)N(Cc2ccccc2)C1,4,46*,24,0,4
CCNc1nc(NCC)n2c(SCC(=O)Nc3ccc(CC)cc3)nnc2n1,-5,.,99*,-1,5
Cc1cc(C)cc(-n2ncc3c2CCCC3NC(=O)c2cc(C)[nH]n2)c1 (stereo not drawn),21,-5,8,-3,7
CC1C[N+](=C2C=C(N3CCOCC3)CC(C)(C)C2)CC(C)O1 (stereo not drawn),31,0,-1,0,0
COc1ccccc1CNC(=O)[C@@H]1CCCN1S(=O)(=O)c1ccc(C)cc1,-9,5,.,19,.
C=CCNC(=O)C(=O)NCC1CCCN1CC (stereo not drawn),-6,-4,5,-1,-4
CC(C)(C)c1ccc(NC(=S)NCCc2ccccn2)cc1,-3,-7,98*,-1,-1
CN(C)/C=C(\C#N)C(=O)c1cccc(Oc2ccc(Br)cc2)c1,2,-4,-9,-3,4
CN1CC(=O)N(CC(=O)Nc2ccc(SC(F)F)cc2)C1=O,-15,1,98*,0,8
CCOC(=O)NC(=O)/C(C#N)=N/Nc1ccc(F)cc1,12,-3,27,-1,-3
CCCn1c(SCC(=O)c2ccc3c(c2)NC(=O)CO3)nc2ccccc21,-7,2,99*,0,1
COc1ccc(C2c3[nH]c4ccccc4c3C[C@H]3C(=O)N(c4ccccc4C(=O)N4CCC[C@H]4C(=O)O)C(=O)N23)cc1 (stereo partly drawn),21,4,98*,0,6
O=Cc1ccc(N2N=C(c3ccccc3)CC2c2ccccc2)cc1 (stereo not drawn),7,-3,-10,2,1
COc1ccc(N2CCN(C(CNC(=O)C(=O)NCCCn3ccnc3)c3cccnc3)CC2)cc1 (stereo not drawn),2,-3,90*,-2,4
CC1(C)Cc2c(cnn2-c2cccc(F)c2)C(NC(=O)c2ccc(=O)[nH]n2)C1 (stereo not drawn),-2,-8,92*,0,-3
COCc1ccc(C(=O)N2CCCC(Nc3ccc4c(c3)OCCO4)C2)o1 (stereo not drawn),-13,0,99*,-1,-3
CCN(CC)c1ccc(CNC23CN4CN(CN(C4)C2)C3)cc1,-1,-1,98*,-1,-2
COc1ccc(-c2noc(N3CCCC(C(=O)Nc4cc(F)ccc4F)C3)n2)cc1 (stereo not drawn),0,.,-10,-1,-2
O=c1c2ccc(Cl)cc2[nH]c(=S)n1CCCN1CCOCC1,1,.,95*,-1,-3
CN=c1scc(C)n1/N=C/c1cc(Br)c(O)c(Br)c1,-2,-3,.,.,9
O=C1C=C(Nc2ccc(O)cc2)CC(c2ccco2)C1 (stereo not drawn),6,-1,99*,0,6
Cn1cnnc1Sc1nc2ccccc2nc1NS(=O)(=O)c1ccccc1,-1,-2,8,-3,.
CC(=O)Nc1ccc(N2CCN(C(C)=O)CC2)cc1,.,-4,7,-2,-3
SMILES,Rtt109 HAT inh,CAL PDZ FP-1,ALR H2O2 inh,CAL PDZ FP-2,Dyrk1A ADPGlo
COc1ccc([N+](=O)[O-])cc1NC(=O)C(C)OC(=O)CC1CCCC1 (stereo not drawn),-1,0,-2,0,0
COc1ccc(N2CCN(C(=O)CCc3ccccc3)CC2)cc1,-2,-2,97*,0,-5
O=C(c1ccc(=O)n(Cc2ccc(Cl)c(Cl)c2)c1)N1CCOCC1,1,-6,6,-2,-8
O=C(N1CCOCC1)N1CCN(c2ccccc2)CC1,4,-4,54,0,-3
CCCCCCn1c(N2CCCC2)nc2c1c(=O)n(C)c(=O)n2C,8,.,97*,-1,-2
CCN(CC)CCCn1c2c(c(SCC(=O)Nc3nc(C)cs3)nc1=O)CCC2,.,11,-235,-1,-6
